Among the data in ChEMBL document CHEMBL3632558, “Synthesis, antimycobacterial and antibacterial activity of l-[(1R,2S)-2-fluorocyclopropyl]naphthyridone derivatives containing an oxime-functionalized pyrrolidine moiety” (2015) are MIC90 values, retold here.

≈ marks a conversion by molar mass, not a printed value. Some results are limits rather than exact numbers.

For the assay, the system named is Mycobacterium tuberculosis. The experiment in a line: Antimycobacterial activity against multidrug-resistant Mycobacterium tuberculosis 6133 by alamar blue assay. Type of assay: functional. In a few lines:
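Microplate Alamar Blue Assay; MIC is the lowest concentration giving ≥90% reduction in fluorescence relative to the mean of replicate bacterium-only controls. MDR strain 6133 is resistant to isoniazid and rifampicin.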
In general terms: Alamar Blue is a resazurin reagent that responds to reducing activity.

Usually MIC90 stands for an inhibitory concentration at the 90% level, which refers to growth in some studies and to a panel of isolates in others. High values mean lower susceptibility, low ones higher susceptibility. `NCC1CN(c2nc3c(cc2F)c(=O)c(C(=O)O)cn3[C@@H]2C[C@@H]2F)C/C1=N\OCc1ccc(F)cc1` (stereo partly specified) had an MIC90 of 0.043 µg/mL (≈ 0.0857 µM).
The same measure for `Cc1ccc(CO/N=C2\CN(c3nc4c(cc3F)c(=O)c(C(=O)O)cn4[C@@H]3C[C@@H]3F)CC2CN)cc1` (stereo partly specified): 0.03 µg/mL (≈ 0.0603 µM).
`NCC1CN(c2nc3c(cc2F)c(=O)c(C(=O)O)cn3[C@@H]2C[C@@H]2F)C/C1=N\OCc1ccc2c(c1)OCO2` (stereo partly specified): the MIC90 was 0.054 µg/mL (≈ 0.102 µM). Compared with the last molecule, the MIC90 is about 1.8-fold higher.
`NCC1CN(c2nc3c(cc2F)c(=O)c(C(=O)O)cn3[C@@H]2C[C@@H]2F)C/C1=N\OCc1ccccc1` (stereo partly specified) came in with an MIC90 of 0.125 µg/mL (≈ 0.259 µM).
`NNC(=O)c1ccncc1` [ISONIAZID] returned an MIC90 of 4 µg/mL (≈ 29.2 µM).
The molecule `CO[C@H]1/C=C/O[C@@]2(C)Oc3c(C)c(O)c4c(O)c(c(/C=N/N5CCN(C)CC5)c(O)c4c3C2=O)NC(=O)/C(C)=C\C=C\[C@H](C)[C@H](O)[C@@H](C)[C@@H](O)[C@@H](C)[C@H](OC(C)=O)[C@@H]1C` [RIFAMPIN] gave an MIC90 of more than 40 µg/mL.
